Assay results pooled from the literature.
Protocols differ between the studies behind these lines.
Read-out: microbial growth

CC1=NN(CNc2ccc(Cl)cc2)C(=O)C1=NNn1c(-c2ccccc2)nc2ccccc2c1=O — MIC (Aspergillus niger; broth dilution): 51.5 µM
Cc1ccc2nc(-c3ccccc3O)[nH]c2c1 — MIC (Aspergillus niger; ATCC16404): 512 µg/mL
CC1=NN(CNc2ccc(C(=O)O)cc2)C(=O)C1=NNn1c(-c2ccccc2)nc2ccccc2c1=O — MIC (Aspergillus niger; broth dilution): 50.5 µM
Cc1ccc(C)n1-c1ccc(-c2nnc(-c3cccc([N+](=O)[O-])c3)[nH]2)cc1 — MIC (Aspergillus niger; broth dilution; ATCC6275): 31.2 µg/mL
CCOCCn1cnc2nc(NCc3ccc(Cl)c(Cl)c3)[nH]c(=O)c21 — MIC (Bacteroides fragilis; agar dilution; 48 h): > 32 µg/mL
O=[N+]([O-])c1cccc(-c2nc3ccccc3[nH]2)c1 — MIC (Aspergillus niger; ATCC16404): 512 µg/mL
CCCCCCCCCN1CCNCC1 — MIC (Lodderomyces parapsilosis; broth dilution; ATCC22019; 48 h): > 31.3 µg/mL
Clc1ccc(-c2nc3ccccc3[nH]2)cc1Cl — MIC (Aspergillus niger; ATCC16404): 256 µg/mL
CCCCCCCCCCCCCN1CCNCC1 — MIC (Lodderomyces parapsilosis; broth dilution; ATCC22019; 48 h): 1.95 µg/mL
CC[C@@H]([C@H](C)O)n1ncn(-c2ccc(N3CCN(c4ccc(OC[C@@H]5CO[C@@](Cn6cncn6)(c6ccc(F)cc6F)C5)cc4)CC3)cc2)c1=O — MIC (Aspergillus brasiliensis; ATCC16404; 72 h): < 0.3 µM
Cc1ccc(C)n1-c1ccc(-c2nnc(-c3ccc(N(C)C)cc3)[nH]2)cc1 — MIC (Aspergillus niger; broth dilution; ATCC6275): 62.5 µg/mL
Cc1ccc2nc(-c3ccc(Cl)cc3)[nH]c2c1 — MIC (Aspergillus niger; ATCC16404): 256 µg/mL
O=C(c1cc(O)c(O)c(O)c1)c1cc2ccccc2o1 — MIC (Lodderomyces parapsilosis; broth dilution): 16 µg/mL
CCCCCCCCCCCCCN1CCN(CC(O)(Cn2cncn2)c2ccc(F)cc2F)CC1 (stereo not drawn) — MIC (Lodderomyces parapsilosis; broth dilution; ATCC22019; 48 h): < 0.24 µg/mL
Clc1ccccc1-c1nc2ccccc2[nH]1 — MIC (Aspergillus niger; ATCC16404): 512 µg/mL
CCCCCCCCCCCN1CCNCC1 — MIC (Lodderomyces parapsilosis; broth dilution; ATCC22019; 48 h): 7.8 µg/mL
Cc1ccc(C)n1-c1ccc(-c2nnc(-c3ccccc3[N+](=O)[O-])[nH]2)cc1 — MIC (Aspergillus niger; broth dilution; ATCC6275): 31.2 µg/mL
Fc1ccc(C2(Cn3cncn3)CO2)c(F)c1 (stereo not drawn) — MIC (Lodderomyces parapsilosis; broth dilution; ATCC22019; 48 h): > 31.3 µg/mL
Cc1ccc2nc(-c3ccc([N+](=O)[O-])cc3)n(Cc3ccccc3Cl)c2c1 — MIC (Aspergillus niger; ATCC16404): 128 µg/mL
CCCCCCCCCCCCN1CCNCC1 — MIC (Lodderomyces parapsilosis; ATCC22019): 1.95 µg/mL
Cc1ncc([N+](=O)[O-])n1CCO — MIC (Bacteroides fragilis; agar dilution; 48 h): 1 µg/mL
CCCCCCCCN1CCN(CC(O)(Cn2cncn2)c2ccc(F)cc2F)CC1 (stereo not drawn) — MIC (Lodderomyces parapsilosis; broth dilution; ATCC22019; 48 h): 0.03 µg/mL
C=CCn1c(-c2ccc(Cl)cc2)nc2ccccc21 — MIC (Aspergillus niger; ATCC16404): 512 µg/mL
Cc1ccc(C)n1-c1ccc(-c2nnco2)cc1 — MIC (Aspergillus niger; broth dilution; ATCC6275): 125 µg/mL
Cc1ccc2nc(-c3ccc([N+](=O)[O-])cc3)n(Cc3ccccc3)c2c1 — MIC (Aspergillus niger; ATCC16404): 256 µg/mL
CCCCCCCCN1CCNCC1 — MIC (Lodderomyces parapsilosis; broth dilution; ATCC22019; 48 h): > 31.3 µg/mL
O=C1/C(=C/c2cc(O)c(O)c(O)c2)Oc2cccc(O)c21 — MIC (Lodderomyces parapsilosis; broth dilution): 16 µg/mL
